Screening data (PubChem BioAssay)
Only some compounds are listed: those with a hit (about 0.91% of all), similar ones and a draw of the others.
Arbovirus anti: arbovirus infection inhibition; arbovirus infection cell-based antiviral screen; inhibition, % at 10 µM; hit rate 0.37% among 200,000; AID 1251; in the data active = inhibition above about 30%
Lipid droplet: hepatic lipid droplet formation modulation | AML12 mouse hepatocytes, oleate lipid droplets, BODIPY imaging | inhibition, % at 6.5 µM | hit rate 0.4% among 240,000 | AID 1656;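 active = lipid droplet intensity inhibited by at least 50%, with more than 500 cells counted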
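Test system: AML12 mouse liver cells; schedule: overnight exposure; technique: high-content imaging of BODIPY-stained droplets and DAPI nuclei; read-out: % inhibition of corrected integrated BODIPY droplet signal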
TNF necrop inh: blocks TNF-alpha induced death of Jurkat FADD-/- cells; Jurkat FADD-/- TNF necroptosis rescue, ATP luminescence, 24 h; 0 = TNF only, 100 = no-TNF cells; activation (protection from cell death), % at 10 µM; hit rate 0.068% among 220,000;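 active = activation, meaning protection from cell death, of at least 50% relative to plate controls; inactive = activation below 50%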;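 note: necroptosis triggered by 40 ng/mL TNF-alpha added together with compound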
Pf gametocyte: inhibitors of late stage P. falciparum gametocyte viability. hit rate 0.065% among 150,000. inhibition, % at 10.9 µM. P. falciparum stage V gametocytes, ATP luminescence, 24 h;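 active = inhibition above the mean plus 3 SD of compounds within the control limits, set per campaign, cut at about 38% in these data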;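 note: 0% = DMSO wells and 100% = medium only without gametocytes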
zVAD death inh: blocks zVAD induced death of L929 cells; viability rescue, % at 10 µM; L929 zVAD necroptosis rescue, ATP luminescence, 24 h; with zVAD 60 µM; hit rate 0.38% among 220,000;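 active = activation, scaled between plate controls, above about 75%, limit read from the data; inactive = activation under that limit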;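 note: 0% = zVAD with DMSO and 100% = DMSO alone without zVAD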
Hep lipid conf: confirmation of inhibitors of hepatic lipid droplet formation | shares compounds with Lipid droplet | AML12 mouse hepatocytes, BODIPY lipid droplet imaging; droplets induced with 100 µM oleic acid | inhibition, % at 5.2 µM | hit rate 65% among 870 | AID 463183;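 active = inhibition of lipid droplet metric at least 50%, with more than 300 cells in each of four replicates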;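 note: plate controls were DMSO with oleic acid for no effect and 5 µM Triacsin-C for full effect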
AML12 cytotox: toxic to AML12 mouse hepatocytes in counter-screen; shares compounds with Lipid droplet; DAPI nuclear morphology cytotoxicity imaging; hits give high values; cells fed 100 µM oleate overnight; z-score at 5 µM; hit rate 3% among 870; AID 463200; in the data active = z-score above about 6.3;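 note: compound exposure lasted overnight at 37 °C before fixation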
AML12 tox ATP: AML12 hepatocyte cytotoxicity, confirmed. shares compounds with Lipid droplet. AML12 mouse hepatocyte viability, ATP luminescence; cells loaded with 100 µM oleic acid. cytotoxicity, % at 50 µM. 530 tested, under 10 active;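 active = cytotoxicity above 50% in each of four replicates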;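 note: compound exposure lasted overnight at 37 °C before the ATP read; 0% = DMSO-treated cells and 100% = wells with no cells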
* marks the source's active call; other numbers are inactive results; nt = no result shown.

SMILES | Arbovirus anti | Lipid droplet | TNF necrop inh | Pf gametocyte | zVAD death inh | Hep lipid conf | AML12 cytotox | AML12 tox ATP
COc1ccccc1NC(=O)NCc1nc(-c2ccc(C(F)(F)F)cc2)no1 | nt | 4 | 2 | -12 | 0 | nt | nt | nt
CCOc1ccc(NS(=O)(=O)c2ccc(C(=O)N3CCCCC3)cc2)cc1 | nt | 57* | nt | nt | nt | 87* | 0.11 | 21
O=C(NCCc1nc2ccccc2[nH]1)c1ccc(Cl)c([N+](=O)[O-])c1 | -2 | -4 | 4 | 11 | 0 | nt | nt | nt
CCOc1ccc(CCNC(=O)COC(=O)/C=C/c2ccc(C)o2)cc1OCC | nt | 59* | nt | nt | nt | 91* | -0.68 | 10
CCN(CC)S(=O)(=O)c1ccc(S(=O)(=O)N(CC(=O)Nc2ccccc2)Cc2ccco2)cc1 | -4 | 62* | 1 | nt | 0 | 96* | -0.42 | 11
CCOC(=O)c1sc(NC(=O)C2CC(=O)N(c3ccc(OC)cc3)C2)nc1C (configuration not stated) | nt | -13 | nt | nt | nt | nt | nt | nt
CCNc1nc(N)c(C(=O)c2ccc(Cl)s2)s1 | 17 | 52* | 5 | nt | 0 | 26 | -0.34 | nt
COc1ccc(Cl)cc1CNCCCSc1ncccn1 | nt | 50* | nt | 1 | nt | 20 | 0.24 | nt
Clc1ccc(Nc2nc(NCCN3CCOCC3)nc(N3CCOCC3)n2)cc1 | -10 | 66* | 4 | nt | -4 | 75* | 19* | nt
CCOc1ccccc1NC(=O)C1CCCC1 | nt | nt | nt | 2 | nt | nt | nt | nt
CCOC(=O)c1sc(NC(C)=O)c(C(=O)OCC)c1C | 4 | 3 | -1 | -6 | 0 | nt | nt | nt
NS(=O)(=O)c1ccc(NC(=O)c2ccc(-c3ccccc3)cc2)cc1 | -3 | -7 | 2 | -14 | 2 | nt | nt | nt
O=C(COC(=O)CNC(=O)c1ccc(Cl)c([N+](=O)[O-])c1)NC(=O)c1ccccc1 | nt | -5 | nt | nt | nt | nt | nt | nt
Cc1cccc(NC(=O)N2CCC(C(=O)c3ccc(F)cc3)CC2)c1 | nt | 84* | nt | nt | nt | 98* | -0.69 | 13
CC1(C)Cc2c(cnn2-c2ccc(F)cc2)C(NC(=O)CCc2ccncc2)C1 (configuration not stated) | nt | 9 | nt | nt | nt | nt | nt | nt
CS(=O)(=O)N(CC(=O)Nc1cccc(Br)c1)Cc1ccccc1 | nt | 52* | nt | nt | nt | 84* | -0.59 | 25
CC1Cc2cc(S(=O)(=O)NCCC(=O)N(C)Cc3ccccc3)ccc2N1C(=O)C1CC1 (configuration not stated) | nt | 61* | nt | nt | nt | 67* | -0.84 | 21
CCS(=O)(=O)c1nn2c(N)c(/C=C3/C=CC(=O)C(OC)=C3)c(=O)nc2s1 | -4 | -3 | 0 | -4 | 1 | nt | nt | nt
CC(C)(C)c1ccc(-c2nnc(SCC(=O)Nc3sc4c(c3C#N)CCCC4)o2)cc1 | 7 | 58* | 2 | -11 | 1 | 2 | -1.3 | nt
Cc1ccc(C(=O)NCCc2nc3ccccc3[nH]2)cc1[N+](=O)[O-] | -4 | 82* | 3 | -11 | 1 | 94* | -0.074 | 18
COc1ccc(C2CC(c3cccs3)=NN2C(=O)CSc2nc3ccccc3s2)cc1 (configuration not stated) | 5 | 74* | 3 | nt | 1 | 101* | -0.94 | 4
Cc1cc(Cl)ccc1NC(=S)NCc1ccc(F)cc1 | nt | 2 | nt | -7 | nt | nt | nt | nt
CCOc1ccc(CN2CCC(n3nccc3NC(=O)c3ccccc3OC)CC2)cc1 | nt | -1 | nt | nt | nt | nt | nt | nt
CCCCn1c(=O)[nH]c(=O)c2c1nc(-c1ccc(-c3ccccc3)cc1)n2C | nt | 64* | nt | nt | nt | 70* | -0.69 | -5
Fc1ccccc1CNc1nc(-c2cccnc2)nc2ccccc12 | nt | -3 | nt | nt | nt | nt | nt | nt
SMILES | Arbovirus anti | Lipid droplet | TNF necrop inh | Pf gametocyte | zVAD death inh | Hep lipid conf | AML12 cytotox | AML12 tox ATP
COc1ccc(NC(=O)NC23CC4CC(CC(C4)C2)C3)cc1OC | -4 | 14 | -2 | nt | 0 | nt | nt | nt
COc1ccc(C(=O)NCCc2ccccc2)cc1[N+](=O)[O-] | nt | -3 | nt | nt | nt | nt | nt | nt
CCc1ccccc1NC(=O)c1cccc(NC(=O)/C=C/c2ccco2)c1 | -2 | 53* | -9 | -12 | 1 | 51 | 4.3 | nt
CCCN1C(=O)/C(=C/c2c(N3CCNC(=O)C3CC(=O)OCC)nc3c(C)cccn3c2=O)SC1=S (configuration not stated) | nt | 74* | -14 | nt | 1 | 58* | 0.065 | nt
O=C(Cc1ccc(Cl)cc1)c1c[nH]c(C(=O)NCCCN2CCOCC2)c1 | -1 | 1 | 3 | -2 | 2 | nt | nt | nt
CCOC(=O)C1CCN(C(=O)C2(NC(=O)Nc3ccc(F)cc3F)CCCCC2)CC1 | nt | 69* | nt | nt | nt | 97* | -0.0011 | 12
O=C(Nc1ccc(Cl)cc1C(=O)NCc1cccnc1)c1ccc(Cl)cc1Cl | -3 | 66* | 0 | 7 | 1 | 88* | 1.9 | nt
CCc1[nH]c(=O)c(C#N)c2c1CSC(C)(C)C2 | -6 | 22 | -2 | nt | 1 | nt | nt | nt
Cc1ccccc1OCc1nnc(SCC(=O)Nc2ccc3c(c2)oc2ccccc23)n1C | -7 | 93* | 1 | nt | 0 | 40 | 0.56 | nt
Cc1ccc(NC(=O)c2cc3ccccc3o2)cc1S(=O)(=O)N(C)C | 0 | 29 | -2 | 2 | 1 | nt | nt | nt
CCOc1ccc(CCNC(=O)COC(=O)c2ccc(OC)c(OC)c2OC)cc1OCC | 11 | 77* | 3 | 10 | 0 | 109* | -0.68 | 10
COc1ccc(N/N=C(\C#N)C(N)=O)cc1 | -12 | 0 | 2 | -5 | 1 | nt | nt | nt
CC(C)(C)c1cc(Br)c(O)c(N=Nc2ccc(S(=O)(=O)N3CCOCC3)cc2)c1 | 22 | 56* | -1 | -4 | 0 | 102* | -0.35 | 18
CCOC(=O)c1ccc2[nH]c3c(c2c1)CCCC3 | nt | 15 | nt | nt | nt | nt | nt | nt
Cc1cc(C)n(CCC(=O)N2c3ccccc3CC2C)n1 (configuration not stated) | nt | -19 | nt | nt | nt | nt | nt | nt
O=C(c1ccc(CS(=O)c2cccc(Cl)c2)o1)N1CCCCCC1 (configuration not stated) | nt | 2 | nt | nt | nt | nt | nt | nt
CC(C)c1ccccc1NC(=O)COC(=O)c1cc(=O)[nH]c(=O)[nH]1 | 4 | 4 | -1 | -49 | 2 | nt | nt | nt
O=C(COC(=O)c1ccco1)Nc1nc2c(F)c(F)c(F)cc2s1 | nt | -6 | nt | nt | nt | nt | nt | nt
